The record followed here is PubChem BioAssay AID540246 (Broad Institute, 2011).

The assay is described as follows: cytotoxicity in ldlA[mSR-BI] cells, dose response, cytotoxicity control for SR-BI HDL uptake inhibitor project, cell-based, CellTiter-Glo, 3 h, dry powder (AID 540246). To be noted: ldlA[mSR-BI] CHO cells viability, CellTiter-Glo ATP, 3 h; at 35 µM (top of the series). The gist of the method:
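Test system: ldlA[mSR-BI] cells, viability (cytotoxicity counter-screen); buffer or medium: Ham's F12 plus 10% FCS; incubation: 3 h compound treatment, 37 °C; measured by: luminescence from Cell Titer Glo luciferase reagent sensing cellular ATP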

SMILES strings stand for the structures. Active and inactive are the calls of the source.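 How the source made its calls: active means IC50 no more than ten times the top valid dose, with luminescence dropping as cells die; inconclusive means flat curve losing 30 to 70% of signal, or poor fit; inactive means the rest, including signal rises.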

Consider `C[C@H](CO)N1C[C@H](C)[C@H](CN(C)S(=O)(=O)c2ccc(F)cc2)Oc2ccc(NS(C)(=O)=O)cc2C1=O`, for which the activity change, negative = cytotoxicity is -0.83% (inactive). To `C[C@@H]1CN([C@H](C)CO)C(=O)c2cc(NC(=O)Cc3cn(C)c4ccccc34)ccc2O[C@@H]1CN(C)S(=O)(=O)c1ccc(F)cc1` belongs 4.76% (inactive); to `CC(OC(=O)c1cccc(NS(C)(=O)=O)c1)C(=O)Nc1ccc(N2CCOCC2)cc1` (stereo not drawn), -2.45% (inactive); to `C[C@@H]1CN([C@H](C)CO)C(=O)c2cc(NC(=O)Cc3cn(C)c4ccccc34)ccc2O[C@H]1CN(C)C(=O)Nc1ccc(F)cc1`, 0.369% (inactive). In the case of `O=C(Nc1cc(C(F)(F)F)ccc1Cl)c1ccccc1NS(=O)(=O)c1ccc(Cl)cc1`, the activity change, negative = cytotoxicity is 4.37% (inactive). For `C[C@@H]1CN([C@H](C)CO)C(=O)c2cc(NC(=O)Cc3cn(C)c4ccccc34)ccc2O[C@H]1CN(C)S(=O)(=O)c1ccc(Cl)cc1` the value was 1.29% (inactive); for `Nc1ccc(C(=O)Nc2ccc(-c3nc4ccc(NC(=O)c5ccc(N)cc5)cc4[nH]3)cc2)cc1`, 11.1% (inactive); for `C[C@H](CO)N1C[C@H](C)[C@H](CN(C)S(=O)(=O)c2ccc(F)cc2)Oc2ccc(NC(=O)CCC(F)(F)F)cc2C1=O`, 0.245% (inactive).

Turning to `C[C@H](CO)N1C[C@H](C)[C@@H](CN(C)S(=O)(=O)c2ccc(F)cc2)Oc2ccc(NC(=O)Cc3cn(C)c4ccccc34)cc2C1=O`, the activity change, negative = cytotoxicity was 4.04% (inactive). For `CC(C)NC(=O)Nc1cccc2c1O[C@H](CN(C)Cc1ccc(Cl)c(Cl)c1)[C@@H](C)CN([C@@H](C)CO)C2=O` the value was 3.16% (inactive); for `CCc1cc2cc3c(cc2nc1SCC(=O)OC(C)C)OCO3`, 0.059% (inactive); for `C[C@H]1CN([C@@H](C)CO)C(=O)c2cccc(N(C)C)c2O[C@@H]1CN(C)Cc1ccc(Cl)c(Cl)c1`, -9.85% (inactive).

`C[C@H]1CN([C@@H](C)CO)C(=O)c2cc(NC(=O)Cc3cn(C)c4ccccc34)ccc2O[C@@H]1CN(C)S(=O)(=O)c1ccc(F)cc1`: the activity change, negative = cytotoxicity is 6.2% (inactive). For `C[C@@H]1CN([C@H](C)CO)C(=O)Cc2cc(NC(=O)Cc3cn(C)c4ccccc34)ccc2O[C@H]1CN(C)S(=O)(=O)c1ccc(F)cc1` the value was -1% (inactive); for `CC(C)(C)NC(=O)N1CCN(c2ncccc2C(F)(F)F)CC1`, 5.12% (inactive); for `O=C(Nc1cccc(NC(=O)c2cc([N+](=O)[O-])ccc2Cl)n1)c1cc([N+](=O)[O-])ccc1Cl`, -3.61% (inactive). To `C[C@H]1CN([C@@H](C)CO)C(=O)c2cccc(NC(=O)Nc3ccccc3)c2O[C@@H]1CN(C)Cc1ccc(C(F)(F)F)cc1` belongs 0.509% (inactive). For `Cc1cc(SC(C)C(=O)Nc2ncc(Cl)cc2Cl)nc2ccccc12` (stereo not drawn) the value was -7.81% (inactive). On to `C[C@H]1CN([C@@H](C)CO)C(=O)c2cccc(NC(=O)Nc3ccccc3)c2O[C@@H]1CN(C)S(C)(=O)=O`, for which the activity change, negative = cytotoxicity is -2.86% (inactive). As to `C[C@@H]1CN([C@H](C)CO)C(=O)c2cc(NC(=O)Cc3cn(C)c4ccccc34)ccc2O[C@H]1CN(C)S(=O)(=O)c1ccccc1`, the activity change, negative = cytotoxicity is 1.67% (inactive). On to `C[C@@H]1CN([C@H](C)CO)C(=O)c2cc(NC(=O)Cc3cn(C)c4ccccc34)ccc2O[C@H]1CN(C)S(=O)(=O)c1ccc(F)cc1`, for which the activity change, negative = cytotoxicity was 3.35% (inactive). To `N#Cc1sc2nc(C3CC3)cc(-c3ccc(Cl)cc3)c2c1N` belongs -2.17% (inactive); to `O=C(Nc1ccccc1Cl)c1ccccc1NS(=O)(=O)c1ccccc1`, 0.062% (inactive). For `C[C@H]1CN([C@@H](C)CO)C(=O)c2cccc(NC(=O)Nc3ccccc3)c2O[C@@H]1CN(C)Cc1ccccc1` the value was 6.56% (inactive).

For `C[C@H]1CN([C@@H](C)CO)C(=O)c2cccc(NC(=O)Nc3ccccc3)c2O[C@@H]1CN(C)C`, the activity change, negative = cytotoxicity was -3.85% (inactive). To `O=C(Nc1ccc(-c2nc3cc(NC(=O)c4ccccc4[N+](=O)[O-])ccc3o2)cc1)c1ccccc1[N+](=O)[O-]` belongs 9.71% (inactive); to `C[C@@H]1CN([C@H](C)CO)C(=O)c2cc(NC(=O)Cc3cn(C)c4ccccc34)ccc2O[C@H]1CN(C)S(C)(=O)=O`, 0.836% (inactive); to `O=C(Nc1ccc(-c2nc3ccc(NC(=O)c4ccccc4[N+](=O)[O-])cc3[nH]2)cc1)c1ccccc1[N+](=O)[O-]`, 6.25% (inactive). To `O=C(Nc1ccc(-c2nc3cc(NC(=O)c4ccc(NC(=O)c5cccc6ccccc56)cc4)ccc3[nH]2)cc1)c1ccc(NC(=O)c2cccc3ccccc23)cc1` belongs -0.376% (inactive); to `COc1cccc(-c2csc(N3CCN(C(=S)Nc4cccc(Cl)c4)CC3)n2)c1`, -1.79% (inactive). For `COc1ccc(OC)c(CCNC(=O)c2ccc3c(c2)N(Cc2ccc(F)cc2)CCS3)c1` the value was -8.19% (inactive); for `C[C@H]1CN([C@@H](C)CO)C(=O)c2cc(NC(=O)Nc3ccccc3)ccc2O[C@@H]1CN(C)Cc1ccc(Cl)c(Cl)c1`, -3.65% (inactive); for `CCC(=O)N1CCc2cc(-c3csc(NC(=O)c4ccco4)n3)ccc21`, -3.84% (inactive). `CCc1sc(N2C(=O)C3C4CCC(C4=C(C)C)C3C2=O)nc1-c1ccccc1` (stereo not drawn): the activity change, negative = cytotoxicity was 3.35% (inactive). To `C[C@@H]1CN([C@@H](C)CO)C(=O)c2cc(NC(=O)Cc3cn(C)c4ccccc34)ccc2O[C@H]1CN(C)S(=O)(=O)c1ccc(F)cc1` belongs -10.2% (inactive). For `O=C(Nc1cc(Cl)ccc1Cl)c1cc(Br)ccc1NS(=O)(=O)c1ccc(Cl)c([N+](=O)[O-])c1` the value was -7.81% (inactive); for `CCn1c(COc2c(C)cccc2C)nnc1SCC(=O)N1CCN(c2ccccc2)CC1`, -2.44% (inactive); for `CCOC(=O)N1CCC(NC(=O)c2ccc3c(c2)N(Cc2ccc(F)cc2)CCS3)CC1`, -2.37% (inactive). For `O=C(Nc1ccc(-c2nc3ccc(NC(=O)c4ccc(Cl)cc4)cc3[nH]2)cc1)c1ccc(Cl)cc1` the value was 5.01% (inactive). As for `CNC[C@@H]1Oc2ccc(NC(=O)Cc3cn(C)c4ccccc34)cc2C(=O)N([C@H](C)CO)C[C@H]1C`, the activity change, negative = cytotoxicity is -2.77% (inactive). For `C[C@H]1CN([C@@H](C)CO)C(=O)c2cccc(NS(C)(=O)=O)c2O[C@@H]1CN(C)Cc1ccc(Cl)c(Cl)c1` the value was 7.9% (inactive); for `COc1ccc([C@H]2CC(=O)C=C(c3cccc4c3sc3ccccc34)C2)cc1OC`, 3.09% (inactive).

On to `Cc1cc(C)c2c(c1)NC(c1cc3c(cc1Br)OCO3)C1CC=CC21` (stereo not drawn), for which the activity change, negative = cytotoxicity was -1.84% (inactive).
